# CAL PDZ FP-1 = untagged CAL PDZ binding inhibitors, primary screen, biochemical, fluorescence polarization, HTS. Golgi-associated PDZ and coiled-coil motif-containing protein (Homo sapiens), Q9HD26. purified CAL PDZ, TMR-peptide fluorescence polarization, 1 h. inhibition, % at 24.9 µM. 300,000 tested, 0.92% active;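 active means mean inhibition of at least 30% with at least half of replicates also reaching 30%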
# ARNT-TACC3 inh = disruptors of ARNT/TACC3 protein interaction, primary screen, biochemical, AlphaScreen, single concentration | AlphaScreen His-ARNT PAS-B/GST-TACC3 binding, luminescence; TACC3 fragment carries E629A point mutation | AID 623870, 2012 | inhibition, % at 9.99 µM | 390,000 tested, 0.66% active;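 active means mean inhibition of replicates at least 50% and at least half of replicates each reaching 50%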
# CAL PDZ FP-2 = CAL PDZ peptide-binding inhibitors, primary screen, biochemical, fluorescence polarization, Cer-tagged CAL PDZ, HTS | Golgi-associated PDZ and coiled-coil motif-containing protein (Homo sapiens), Q9HD26 | purified CAL PDZ, TMR-peptide fluorescence polarization, 1 h | inhibition, % at 20 µM | 330,000 tested, 0.02% active | AID 504414, 2011;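 active means highest replicate inhibition of at least 40%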
#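 Test system: tagged CAL PDZ domain / Buffer or medium: sodium phosphate/NaCl buffer pH 7.4 with TCEP, IgG, Thesit / Reagent: TMR-labelled reporter peptide T*-PRC34 bound in PDZ groove / Compound dosing: single point, 20 µM / Schedule: 1 h incubation at room temperature before polarization reading / Technique: fluorescence polarization (mP) / Benchmarks: unlabelled peptide, DMSO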
# Numbers stand for hits; - = inactive; . = no result given; + = active, no number. Compounds with a hit are over-represented: about 1.2% of the library has one in this group of screens.
SMILES,CAL PDZ FP-1,ARNT-TACC3 inh,CAL PDZ FP-2
O=C(CCc1c[nH]c2ccccc12)NCCc1ccccc1,-,-,-
COc1cc(C2NC(=O)NC(C)=C2C(=O)OC2CCCCC2)cc(Br)c1O (stereo not given),-,-,87.8
Cc1ccc(SCC(=O)Nc2nnc(-c3ccco3)o2)cc1,-,48,-
Cc1ccc([N+](=O)[O-])c(OCCN2CCCCCC2)c1,56.7,-,-
CCCN(C)C[C@@H]1Oc2ncc(C#CC3(O)CCCC3)cc2C(=O)N([C@@H](C)CO)C[C@@H]1C,.,-,.
O=C(O)c1cccc(Cn2c(Cl)c(/C=N/NC(=O)c3ccccc3)sc2=O)c1,-,.,-
COc1cc(C2C(C#N)=C(N)Oc3n[nH]c(-c4ccncc4)c32)cc(OC)c1OC (stereo not given),-,.,-
Cc1cc(-c2ccccc2)nc2[nH]n(-c3ccccc3)c(=O)c12,-,-,-
CCc1ccc2[nH]c(=O)c(C3C(C#N)=C(N)Oc4c3ccc3cccnc43)cc2c1 (stereo not given),-,48,-
CCCNC(=O)[C@H]1[C@H](CO)[C@H]2Cn3c(ccc(-c4ccccc4F)c3=O)[C@H]2N1CCC,.,-,.
CCCC#Cc1cnc2c(c1)C(=O)N([C@@H](C)CO)C[C@@H](C)[C@@H](CN(C)C(=O)c1cnccn1)O2,.,-,.
O=C(CN1CCN(c2ccccc2)CC1)Nc1ccccc1Cl,-,.,-
C[C@@H]1CN([C@H](C)CO)C(=O)c2cc(NC(=O)Nc3ccccc3)ccc2O[C@@H](C)CCCCO[C@@H]1CN(C)Cc1ccccc1,.,-,.
O=C(Cc1ccccc1)N[C@@H]1CC[C@@H](CC(=O)N2CCOCC2)O[C@@H]1CO,.,-,.
COCCn1c(SCC(=O)Nc2ccc(OC)cc2)nnc1-c1ccoc1C,-,-,-
CCC(C)NC(=O)C1CCC(=O)N(c2ccc3c(c2)OCO3)C1c1ccc(OC)cc1 (stereo not given),.,-,-
C[C@H]1CN([C@@H](C)CO)C(=O)Cc2cc(NC(=O)Nc3ccc(F)cc3)ccc2O[C@H]1CN(C)Cc1ccncc1,.,-,.
Cc1cc(NC2CCCC2)n2nc(C)c(-c3ccccc3)c2n1,31.9,-,-
CNC(=O)C[C@@H]1CC[C@@H]2[C@H](COC[C@H](O)CN2Cc2ccncc2)O1,.,-,.
C[C@@H]1CN([C@H](C)CO)C(=O)Cc2cc(NC(=O)Nc3cccc4ccccc34)ccc2O[C@H]1CN(C)Cc1ccc2c(c1)OCO2,.,-,.
Cc1c(NC(=S)N/N=C/C=C/c2ccc([N+](=O)[O-])cc2)c(=O)n(-c2ccccc2)n1C,-,-,-
Fc1ccc(CN2CCN(C(=S)NCCc3ccccc3)CC2)c(Cl)c1,34,-,-
O=c1c2ccccc2oc2cc(Br)ccc12,89,-,-
C[C@@H]1CN([C@@H](C)CO)S(=O)(=O)c2ccc(C#CC3CC3)cc2O[C@H]1CN(C)C(=O)c1ccccc1,.,-,.
O=C(C1CC1)N1CC[C@@H]2[C@H]1c1cc(Br)ccc1N[C@@H]2CO,.,-,.
SMILES,CAL PDZ FP-1,ARNT-TACC3 inh,CAL PDZ FP-2
COc1cccc(NC(=S)Nc2cc(C)cc(C)n2)c1,-,-,-
O=S(=O)(c1ccccc1)N(CC(O)COc1ccccc1)c1ccccc1 (stereo not given),57.2,-,-
C[C@H]1CN([C@@H](C)CO)C(=O)c2cc(NC(=O)Cn3cnnn3)ccc2O[C@H]1CN(C)S(=O)(=O)c1ccc(F)cc1,.,-,.
Cc1ccnc2c1ccc1c(C)ccnc12,-,70,-
C[C@@H]1CN([C@@H](C)CO)C(=O)Cc2cc(NC(=O)NC3CCCCC3)ccc2O[C@H]1CN(C)Cc1ccc(Cl)c(Cl)c1,.,-,.
CC(C)NC(=O)N(C)C[C@H]1Oc2ccc(NS(=O)(=O)c3cccs3)cc2CC(=O)N([C@H](C)CO)C[C@@H]1C,.,-,.
N#CCCN(Cc1ccccc1)C(=O)c1cccs1,+,-,-
CCOC(=O)c1ccccc1NC(=O)CSc1nccn1C,-,-,-
Cc1cnc(CN(C)C(=O)C2CCC(=O)N(CCc3ccccc3)C2)[nH]1 (stereo not given),-,-,-
CC(C)NC(=O)N[C@H]1C=C[C@@H](CC(=O)N2CCCCC2)O[C@H]1CO,.,-,.
CCNc1nc(OCCNS(=O)(=O)c2cc(C)ccc2C)nc(N(C)C)n1,-,-,-
COc1ccc(S(=O)(=O)N(C)C[C@H]2Oc3c(NC(=O)C4CC4)cccc3C(=O)N([C@@H](C)CO)C[C@H]2C)cc1,.,-,.
COC(=O)c1sc(-c2ccc(Cl)cc2)cc1NC(=O)COCC(=O)O,48,-,-
O=C(Nc1ccc2cn[nH]c2c1)c1ccccc1F,85.1,-,-
O=C(C[C@H]1CC[C@@H](NC(=O)C2CCC2)[C@H](CO)O1)NC1CCCCC1,.,-,.
O=C(C[C@@H]1CC[C@@H]2[C@H](COC[C@H](O)CN2C(=O)Nc2cc(Cl)cc(Cl)c2)O1)N1CCCCC1,.,-,.
Cc1ccc(-n2ncc(Cl)c2C(=O)NC2CC2)cc1,58.7,-,-
O=C1CN2NC(=S)N(c3ccccc3)C2=CN1c1ccc(Cl)cc1,115,-,-
C[C@@H]1CN([C@@H](C)CO)C(=O)c2cc(NC(=O)c3ccncc3)ccc2O[C@H]1CN(C)C(=O)Nc1ccc2c(c1)OCO2,.,-,.
CCCCN(CC)S(=O)(=O)c1ccc(C(=O)Nc2nnc(COC)o2)cc1,-,-,-
C[C@@H]1CN([C@@H](C)CO)C(=O)CCCn2nncc2CO[C@@H]1CN(C)C(=O)Nc1cccc(F)c1,.,-,.
COc1cccc(/C=N/NC(=O)C(C)n2nc(C)c([N+](=O)[O-])c2C)c1O (stereo not given),-,88,-
CCNC(=O)Nc1ccc2c(c1)C(=O)N(C)[C@H]1CC[C@H](CC(=O)NCCOC)O[C@H]1CO2,.,-,.
COc1cccc(NC(=O)CCC(=O)Nc2cccc(OC)c2)c1,-,-,-
CO[C@H]1CC[C@H]2CCOc3ccc(C#N)cc3C(=O)N(C)C[C@H](C)C(=O)N(C)C[C@@H]1O2,.,-,.
SMILES,CAL PDZ FP-1,ARNT-TACC3 inh,CAL PDZ FP-2
C[C@H]1CN([C@@H](C)CO)C(=O)Cc2cc(NS(=O)(=O)c3ccc(F)cc3)ccc2O[C@H]1CN(C)S(=O)(=O)c1ccc(F)cc1,.,-,.
O=C(Nc1nnc(-c2ccco2)o1)c1ccc(N2C(=O)CCC2=O)cc1,-,58,-
O=C(N[C@H]1CC[C@H](CC(=O)N2CCc3ccccc3C2)O[C@@H]1CO)C1CCOCC1,.,-,.
CC(C)(C)c1ccc(C(=O)NNc2ncccc2-n2cccc2)cc1,169.5,-,-
Cc1ccc(NC(=S)N(CCN2CCOCC2)Cc2cc3cc4c(cc3[nH]c2=O)OCO4)cc1,52,-,-
COCCNC(=O)c1cc2c(-c3ccccc3F)nn(C)c2s1,-,-,-

# Source: PubChem
